From ChEMBL document CHEMBL1139668, “Structure-activity relationship studies on niphimycin, a guanidylpolyol macrolide antibiotic. Part 1: The role of the N-methyl-N''-alkylguanidinium moiety” (2006)
Values after ≈ are worked out from the molar mass of the structure shown. Active and inactive are the calls of the source. The calls are words filed in the database; no cut-off is given here.

Legend:
Rhizopus arrhizus = test: Antifungal activity against Rhizopus oryzae IFO 4766; assay type: functional
Candida albicans = test: Antimicrobial activity against Candida albicans IFO 1061; assay type: functional
Micrococcus luteus = test: Antibacterial activity against Micrococcus luteus IFO 3333; assay type: functional
Method in brief: (§1)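 MIC by serial twofold broth dilution; bacteria grown in 3% nutrient broth at 37 °C, read after 24 h of cultivation.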

Bacillus subtilis = test: Antibacterial activity against Bacillus subtilis IFO 3007; assay type: functional; method in brief: as §1
Rhodotorula mucilaginosa = test: Antimicrobial activity against Rhodotorula mucilaginosa IFO 0001; assay type: functional
Escherichia coli = test: Antibacterial activity against Escherichia coli IFO 2545; assay type: functional; method in brief: as §1
[1] = tested on: Schizosaccharomyces pombe; test: Antimicrobial activity against Schizosaccharomyces pombe IFO 0342; assay type: functional
Saccharomyces cerevisiae [2] = test: Antimicrobial activity against Saccharomyces cerevisiae IFO 0203; assay type: functional
Penicillium chrysogenum = test: Antifungal activity against Penicillium chrysogenum IFO 4626; assay type: functional
Saccharomyces cerevisiae [3] = test: Antimicrobial activity against Saccharomyces cerevisiae X2180 1A; assay type: functional
[4] = tested on: Schizosaccharomyces pombe; test: Antimicrobial activity against Schizosaccharomyces pombe L972 h-; assay type: functional
[5] = tested on: Schizosaccharomyces pombe; test: Antimicrobial activity against Schizosaccharomyces pombe SA21 h+; assay type: functional
Aspergillus niger = test: Antifungal activity against Aspergillus niger ATCC 6275; assay type: functional
Mucor mucedo = test: Antifungal activity against Mucor mucedo IFO 7684; assay type: functional
Saccharomyces cerevisiae [6] = test: ROS production in Saccharomyces cerevisiae cells at lethal concentration; assay type: functional, organism-based
Method in brief: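 S. cerevisiae cells (10^7 cells/ml) preloaded with 40 µM DCFH-DA in YPD medium, 30 °C, 60 min. Then exposed to compound in YPD at 30 °C for 60 min, washed and resuspended in phosphate-buffered saline. Fluorescence of 10^7 cells read at excitation 480 nm, emission 530 nm. Intensity reported directly as arbitrary units.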

Saccharomyces cerevisiae [7] = test: ROS production in Saccharomyces cerevisiae cells at 10 uM; assay type: functional, organism-based
Method in brief: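 Yeast cells (10^7 cells/ml) preloaded with 40 µM DCFH-DA in YPD at 30 °C for 60 min, then exposed to compound in YPD at 30 °C for 60 min. Cells washed and resuspended in PBS. Fluorescence read at ex 480/em 530 nm and given in arbitrary units.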

Compound | MIC (Rhizopus arrhizus) | MIC (Candida albicans) | MIC (Micrococcus luteus) | MIC (Bacillus subtilis) | MIC (Rhodotorula mucilaginosa) | MIC (Escherichia coli) | MIC [1] | MIC (Saccharomyces cerevisiae [2]) | MIC (Penicillium chrysogenum) | MIC (Saccharomyces cerevisiae [3]) | MIC [4] | MIC [5] | MIC (Aspergillus niger) | MIC (Mucor mucedo) | Activity (Saccharomyces cerevisiae [6]) | Activity (Saccharomyces cerevisiae [7])
C/N=C(/N)NCCCCCCCCCCCC(=O)O | > 400 µM | 400 µM (≈ 109 µg/mL) | 400 µM (≈ 109 µg/mL) | 100 µM (≈ 27.1 µg/mL) | 200 µM (≈ 54.3 µg/mL) | 400 µM (≈ 109 µg/mL) | 200 µM (≈ 54.3 µg/mL) | > 400 µM | 400 µM (≈ 109 µg/mL) | 400 µM (≈ 109 µg/mL) | 200 µM (≈ 54.3 µg/mL) | 200 µM (≈ 54.3 µg/mL) | > 400 µM | 400 µM (≈ 109 µg/mL) | – | –
CCCCCCCCCCCC/N=C(\N)NC | 200 µM (≈ 48.3 µg/mL) | 400 µM (≈ 96.6 µg/mL) | > 400 µM | 25 µM (≈ 6.04 µg/mL) | 50 µM (≈ 12.1 µg/mL) | 50 µM (≈ 12.1 µg/mL) | 50 µM (≈ 12.1 µg/mL) | 100 µM (≈ 24.1 µg/mL) | 25 µM (≈ 6.04 µg/mL) | 100 µM (≈ 24.1 µg/mL) | 50 µM (≈ 12.1 µg/mL) | 50 µM (≈ 12.1 µg/mL) | 50 µM (≈ 12.1 µg/mL) | 50 µM (≈ 12.1 µg/mL) | – | –
CNC(=N)NCCCCCCCCCCCC(=O)OC | > 400 µM | > 400 µM | > 400 µM | 400 µM (≈ 114 µg/mL) | 200 µM (≈ 57.1 µg/mL) | 400 µM (≈ 114 µg/mL) | 400 µM (≈ 114 µg/mL) | > 400 µM | 200 µM (≈ 57.1 µg/mL) | > 400 µM | 400 µM (≈ 114 µg/mL) | 400 µM (≈ 114 µg/mL) | 200 µM (≈ 57.1 µg/mL) | > 400 µM | – | –
C/N=C(/N)NCCCCCCCCCCCCO | > 400 µM | > 400 µM | > 400 µM | > 400 µM | > 400 µM | > 400 µM | > 400 µM | > 400 µM | > 400 µM | > 400 µM | > 400 µM | > 400 µM | > 400 µM | > 400 µM | – | –
CCCCCCCCCCCCCCCC/N=C(\N)NC | 50 µM (≈ 14.9 µg/mL) | 200 µM (≈ 59.5 µg/mL) | > 400 µM | 12.5 µM (≈ 3.72 µg/mL) | 12.5 µM (≈ 3.72 µg/mL) | 50 µM (≈ 14.9 µg/mL) | 25 µM (≈ 7.44 µg/mL) | 50 µM (≈ 14.9 µg/mL) | 6.25 µM (≈ 1.86 µg/mL) | 100 µM (≈ 29.8 µg/mL) | 12.5 µM (≈ 3.72 µg/mL) | 12.5 µM (≈ 3.72 µg/mL) | 25 µM (≈ 7.44 µg/mL) | 12.5 µM (≈ 3.72 µg/mL) | Active | –
C[C@@H]1[C@H](O)[C@@H](C)/C=C/C=C/C=C/C=C/C=C/C=C/C=C/[C@H](O[C@@H]2O[C@H](C)[C@@H](O)[C@H](N)[C@@H]2O)C[C@@H]2O[C@](O)(C[C@@H](O)C[C@@H](O)[C@H](O)CC[C@@H](O)C[C@@H](O)CC(=O)O[C@H]1C)C[C@H](O)[C@H]2C(=O)O | – | – | – | – | – | – | – | – | – | – | – | – | – | – | – | inactive
C/N=C(/N)NCCC/C=C/CCC[C@H](C)C[C@H](C)[C@H]1OC(=O)C(C)C(O)/C=C/C(C)C(O)CC(O)C(C)C(O)CCC(C)C(O)CC2(O)OC(CC(OC(=O)CC(=O)O)CC(O)CC(O)C(C)C(O)/C=C/C=C/C1C)CC(O)C2O (stereo not given in full) [NIPHIMYCIN] | 1 µM (≈ 1.14 µg/mL) | 2 µM (≈ 2.28 µg/mL) | – | 5 µM (≈ 5.71 µg/mL) | 2 µM (≈ 2.28 µg/mL) | – | – | – | 1 µM (≈ 1.14 µg/mL) | 5 µM (≈ 5.71 µg/mL) | 2 µM (≈ 2.28 µg/mL) | – | 2 µM (≈ 2.28 µg/mL) | 10 µM (≈ 11.4 µg/mL) | Active | –
CCCCCCCC/N=C(\N)NC | > 400 µM | > 400 µM | > 400 µM | > 400 µM | > 400 µM | 400 µM (≈ 74.1 µg/mL) | 400 µM (≈ 74.1 µg/mL) | > 400 µM | 100 µM (≈ 18.5 µg/mL) | > 400 µM | 200 µM (≈ 37.1 µg/mL) | 400 µM (≈ 74.1 µg/mL) | > 400 µM | > 400 µM | – | –
CCCC/N=C(\N)NC | > 400 µM | > 400 µM | > 400 µM | > 400 µM | > 400 µM | 400 µM (≈ 51.7 µg/mL) | > 400 µM | > 400 µM | 100 µM (≈ 12.9 µg/mL) | > 400 µM | > 400 µM | > 400 µM | > 400 µM | > 400 µM | – | –
